Assay results: paper PMC6959494 (Egyptian journal of chemistry, 2018)
≈ marks a conversion by molar mass, not a printed value. Where two headings read alike, the source gives them in different places.

How the values were obtained:
[1] = system: E. faecalisATCC 29212 sensitive; assay: MIC by microbroth dilution; type: cell-based, Enterococcus faecalis
How it was run: (§1)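 Broth microdilution per international standard ISO […]. The panel covered clinical isolates and NCTC/ATCC control organisms, including resistant phenotypes, and ampicillin was run alongside as comparator.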

[2] = target: P. aeruginosa PheRS (Pseudomonas aeruginosa, UniProt Q9I0A3); assay: tRNA aminoacylation scintillation proximity assay, P. aeruginosa PheRS; type: biochemical
How it was run: (§2)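 E. coli tRNA was added and incubated 1 h at 37 °C, then stopped with EDTA. Poly-L-lysine yttrium silicate SPA beads in citric acid were added for 1 h before scintillation counting. DMSO-only controls were included, and IC50 came from a sigmoidal dose-response fit.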

[3] = target: S. pneumonia PheRS (Streptococcus pneumoniae, UniProt Q97S36); assay: tRNA aminoacylation scintillation proximity assay, S. pneumonia PheRS; type: biochemical
How it was run: as §2

[4] = system: P. aeruginosa ATCC 27853 sensitive; assay: MIC by microbroth dilution; type: cell-based, Pseudomonas aeruginosa
How it was run: as §1

[5] = system: E. faecium 16568 sensitive; assay: MIC by microbroth dilution; type: cell-based; conditions: Enterococcus faecium
How it was run: as §1

[6] = system: A.baumannii572 sensitive; assay: MIC by microbroth dilution; type: cell-based, Acinetobacter baumannii
How it was run: as §1

[7] = system: P. mirabilis NCTC 10975 sensitive; assay: MIC by microbroth dilution; type: cell-based, Proteus mirabilis
How it was run: as §1

[8] = system: S. aureus SH1000 sensitive strain; assay: MIC against S. aureus SH1000 sensitive strain; type: cell-based, Staphylococcus aureus; conditions: for MIC: Staphylococcus aureus, read-out: MIC S. aureus Sensitive SH1000
[9] = system: E. faecalis ATCC 51299 vanB resistant; assay: MIC by microbroth dilution; type: cell-based, Enterococcus faecalis
How it was run: as §1

[10] = system: the tested bacteria (variety of clinically important pathogens); assay: MIC by microbroth dilution, summary in text for the panel of pathogens; type: cell-based; conditions: read-out: MIC, no inhibitory activity
[11] = system: E. coli ATCC 25922 sensitive; assay: MIC by microbroth dilution; type: cell-based
How it was run: as §1

[12] = system: S. aureus NCTC 12493 mecA resistant; assay: MIC by microbroth dilution; type: cell-based
How it was run: as §1

[13] = system: E. faecalis NCTC 12201 vanA resistant; assay: MIC by microbroth dilution; type: cell-based, Enterococcus faecalis
How it was run: as §1

[14] = system: S. aureus ATCC 29213 sensitive; assay: MIC by microbroth dilution; type: cell-based
How it was run: as §1

[15] = system: S.enteritidis8204 sensitive; assay: MIC by microbroth dilution; type: cell-based, Salmonella enteritidis
How it was run: as §1

[16] = system: K. pneumoniae 21856 sensitive; assay: MIC by microbroth dilution; type: cell-based, Klebsiella pneumoniae
How it was run: as §1

[17] = system: B.cepacia NCTC 10661 sensitive; assay: MIC by microbroth dilution; type: cell-based
How it was run: as §1

[18] = system: E. faecalis sensitive and vanA and vanB resistant strains; assay: MIC by microbroth dilution, summary in text for E. faecalis strains; type: cell-based; conditions: Enterococcus faecalis, read-out: moderate inhibitory activity (MIC)
How it was run: as §1

[19] = Enterococcus faecalis, ATCC29212
[20] = Pseudomonas aeruginosa, ATCC27853
[21] = Enterococcus faecalis, ATCC51299
[22] = Staphylococcus aureus, NCTC12493
[23] = Enterococcus faecalis, NCTC12201
[24] = Staphylococcus aureus, ATCC29213

Chain of S. pneumonia PheRS (Q97S36 whole entry): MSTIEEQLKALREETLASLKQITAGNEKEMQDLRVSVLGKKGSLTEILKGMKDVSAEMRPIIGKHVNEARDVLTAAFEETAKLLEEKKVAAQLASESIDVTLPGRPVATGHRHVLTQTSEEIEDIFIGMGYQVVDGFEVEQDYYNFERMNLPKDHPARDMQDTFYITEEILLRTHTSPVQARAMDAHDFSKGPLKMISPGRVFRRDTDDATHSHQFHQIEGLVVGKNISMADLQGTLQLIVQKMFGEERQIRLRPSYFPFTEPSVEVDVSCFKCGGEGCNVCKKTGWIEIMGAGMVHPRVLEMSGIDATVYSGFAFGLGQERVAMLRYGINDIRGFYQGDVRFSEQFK
Chain of S. pneumonia PheRS (Q97S34 whole entry, further chain): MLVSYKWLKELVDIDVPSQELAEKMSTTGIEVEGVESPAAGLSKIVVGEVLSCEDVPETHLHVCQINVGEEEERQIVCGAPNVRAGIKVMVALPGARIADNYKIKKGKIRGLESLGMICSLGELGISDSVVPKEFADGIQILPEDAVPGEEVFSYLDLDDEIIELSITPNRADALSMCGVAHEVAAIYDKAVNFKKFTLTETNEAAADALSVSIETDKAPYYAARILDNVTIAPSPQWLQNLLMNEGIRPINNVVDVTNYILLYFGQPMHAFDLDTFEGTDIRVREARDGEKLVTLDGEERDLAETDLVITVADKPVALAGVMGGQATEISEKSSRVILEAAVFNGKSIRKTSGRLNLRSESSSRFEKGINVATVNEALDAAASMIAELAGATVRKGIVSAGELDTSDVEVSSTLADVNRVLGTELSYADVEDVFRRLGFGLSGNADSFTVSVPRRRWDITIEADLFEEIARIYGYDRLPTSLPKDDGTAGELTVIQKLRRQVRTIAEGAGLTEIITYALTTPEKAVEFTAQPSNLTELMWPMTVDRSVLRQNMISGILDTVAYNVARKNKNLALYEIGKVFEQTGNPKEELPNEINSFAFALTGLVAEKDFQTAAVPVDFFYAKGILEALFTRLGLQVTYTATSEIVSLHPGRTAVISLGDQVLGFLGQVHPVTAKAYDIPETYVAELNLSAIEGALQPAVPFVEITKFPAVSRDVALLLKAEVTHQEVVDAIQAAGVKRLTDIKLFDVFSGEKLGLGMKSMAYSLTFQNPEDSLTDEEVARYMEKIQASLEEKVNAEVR
Chain of P. aeruginosa PheRS (Q9I0A3 whole entry): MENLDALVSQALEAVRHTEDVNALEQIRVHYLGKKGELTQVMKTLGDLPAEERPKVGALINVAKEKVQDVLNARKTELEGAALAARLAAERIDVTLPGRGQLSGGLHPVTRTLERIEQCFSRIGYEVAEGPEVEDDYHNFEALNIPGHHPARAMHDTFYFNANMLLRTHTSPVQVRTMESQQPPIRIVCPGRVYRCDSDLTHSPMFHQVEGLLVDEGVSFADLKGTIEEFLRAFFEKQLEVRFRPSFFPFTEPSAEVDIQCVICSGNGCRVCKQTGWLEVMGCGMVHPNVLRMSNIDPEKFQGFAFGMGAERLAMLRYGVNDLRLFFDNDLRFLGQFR
Chain of P. aeruginosa PheRS (Q9I0A4 whole entry partner): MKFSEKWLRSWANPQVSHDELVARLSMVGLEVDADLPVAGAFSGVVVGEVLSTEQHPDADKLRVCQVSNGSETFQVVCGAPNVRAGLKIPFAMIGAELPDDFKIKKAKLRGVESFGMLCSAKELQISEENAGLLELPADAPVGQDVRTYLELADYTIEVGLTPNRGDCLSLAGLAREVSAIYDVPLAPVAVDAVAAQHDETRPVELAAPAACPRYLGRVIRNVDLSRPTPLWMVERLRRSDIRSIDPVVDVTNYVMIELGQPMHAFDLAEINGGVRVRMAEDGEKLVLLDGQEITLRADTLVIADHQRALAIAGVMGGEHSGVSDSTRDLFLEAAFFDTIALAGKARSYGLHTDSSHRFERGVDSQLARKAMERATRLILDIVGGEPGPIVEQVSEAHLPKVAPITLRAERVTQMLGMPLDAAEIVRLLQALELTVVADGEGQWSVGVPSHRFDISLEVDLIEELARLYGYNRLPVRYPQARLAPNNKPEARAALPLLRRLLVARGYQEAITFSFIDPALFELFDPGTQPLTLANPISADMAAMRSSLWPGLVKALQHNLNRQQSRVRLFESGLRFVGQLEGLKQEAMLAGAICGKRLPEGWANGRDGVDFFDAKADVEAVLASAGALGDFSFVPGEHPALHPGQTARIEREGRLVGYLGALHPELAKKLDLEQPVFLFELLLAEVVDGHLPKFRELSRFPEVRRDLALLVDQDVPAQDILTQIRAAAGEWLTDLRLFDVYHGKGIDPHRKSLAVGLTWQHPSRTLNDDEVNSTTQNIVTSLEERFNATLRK

Compound | MIC [1, 19] | IC50 [2] | IC50 [3] | MIC [4, 20] | MIC [5] | MIC ([6]; Acinetobacter baumannii) | MIC ([7]; Proteus mirabilis, NCTC10975) | MIC [8] | MIC [9, 21] | MIC [10] | MIC ([11]; Escherichia coli, ATCC25922) | MIC [12, 22] | MIC [13, 23] | MIC [14, 24] | MIC ([15]; Salmonella enterica) | MIC ([16]; Klebsiella pneumoniae) | other results
CCSc1nnc(CCCn2cnc3ccccc32)n1-c1ccccc1 [16a, 1-(3-(5-(Ethylthio)-4-phenyl-4H-1,2,4-triazol-3-yl)propyl)-1H-benzimidazole] | > 128 µg/mL | 343 µM | 561 µM | > 128 µg/mL | > 128 µg/mL | > 128 µg/mL | > 128 µg/mL | > 128 µg/mL | > 128 µg/mL | ≥ 128 µg/mL | > 128 µg/mL | > 128 µg/mL | > 128 µg/mL | > 128 µg/mL | > 128 µg/mL | > 128 µg/mL | 
COc1cc(OC)cc(C(=O)Nc2nnc(CCn3cnc4ccccc43)s2)c1 [11a, N-(5-(2-(1H-benzimidazol-1-yl)ethyl)-1,3,4-thiadiazol-2-yl)-3,5-dimethoxybenzamide] |  | 742 µM | 345 µM |  |  |  |  | > 128 µg/mL |  |  |  |  |  |  |  |  | 
O=C(Nc1nnc(CCn2cnc3ccccc32)s1)c1ccc(F)cc1 [11b, N-(5-(2-(1H-benzimidazol-1-yl)ethyl)-1.3.4-thiadiazol-2-yl)-4fluorobenzamide] |  |  |  |  |  |  |  |  |  |  |  |  |  |  |  |  | MIC ([1]; E. faecalis ATCC 29212 sensitive): 64 µg/mL (≈ 174 µM); IC50 ([2]; read-out: P. aeruginosa PheRS IC50, aminoacylation SPA, 0.08 μM enzyme): 907 µM; IC50 ([3]; read-out: S. pneumonia PheRS IC50, aminoacylation SPA, 0.2 μM enzyme): 685 µM; MIC ([4]; P. aeruginosa ATCC 27853 sensitive): >128 µg/mL; MIC ([6]; A.baumannii572 sensitive): >128 µg/mL; MIC [17]: >128 µg/mL; MIC ([7]; P. mirabilis NCTC 10975 sensitive): >128 µg/mL; MIC S. aureus Sensitive SH1000 ([8]; S. aureus SH1000 sensitive strain): >128 µg/mL; MIC ([9]; E. faecalis ATCC 51299 vanB resistant): 64 µg/mL (≈ 174 µM); MIC ([11]; E. coli ATCC 25922 sensitive): >128 µg/mL; MIC ([12]; S. aureus NCTC 12493 mecA resistant): 128 µg/mL (≈ 348 µM); MIC ([13]; E. faecalis NCTC 12201 vanA resistant): 32 µg/mL (≈ 87.1 µM); MIC ([14]; S. aureus ATCC 29213 sensitive): >128 µg/mL; MIC ([15]; S.enteritidis8204 sensitive): >128 µg/mL; MIC ([16]; K. pneumoniae 21856 sensitive): >128 µg/mL
CCSc1nnc(CCCn2cnc3c(N)ncnc32)n1-c1ccccc1 [17a, 9-(3-(5-(Ethylthio)-4-phenyl-4H-1,2,4-triazol-3-yl)propyl)-9H-purin-6-amine] | > 128 µg/mL | 199 µM | 619 µM | > 128 µg/mL |  | > 128 µg/mL | > 128 µg/mL | > 128 µg/mL | 64 µg/mL (≈ 168 µM) | ≥ 128 µg/mL | > 128 µg/mL | 128 µg/mL (≈ 336 µM) | 64 µg/mL (≈ 168 µM) | > 128 µg/mL | > 128 µg/mL | > 128 µg/mL | MIC [18]: 32 to 64 µg/mL (≈ 84.1 to 168 µM)
CC1(C)S[C@@H]2[C@H](NC(=O)[C@H](N)c3ccccc3)C(=O)N2[C@H]1C(=O)O [Amp, ampicillin, reference compound] |  |  |  | > 128 µg/mL | 4 µg/mL (≈ 11.4 µM) | > 128 µg/mL | > 128 µg/mL |  |  |  |  | > 128 µg/mL | 16 µg/mL (≈ 45.8 µM) | 4 µg/mL (≈ 11.4 µM) |  | > 128 µg/mL | 
CCCSc1nnc(CCCn2cnc3ccccc32)n1-c1ccccc1 [16b, 1-(3-(4-Phenyl-5-(propylthio)-4H-1,2,4-triazol-3-yl)propyl)1H-benzimidazole] |  | 375 µM | 390 µM |  |  |  |  | > 128 µg/mL |  |  |  |  |  |  |  |  | 
CCCSc1nnc(CCCn2cnc3c(N)ncnc32)n1-c1ccccc1 [17b, 9-(3-(4-Phenyl-5-(propylthio)-4H-1,2,4-triazol-3-yl)propyl)-9H-purin-6-amine] | > 128 µg/mL | 294 µM | 686 µM | > 128 µg/mL | > 128 µg/mL | > 128 µg/mL | > 128 µg/mL | > 128 µg/mL | > 128 µg/mL | ≥ 128 µg/mL | > 128 µg/mL | > 128 µg/mL | > 128 µg/mL | > 128 µg/mL | > 128 µg/mL | > 128 µg/mL | 
